STAT3 act = STAT3 signaling activation; U3A cells, IL-6 STAT3-luciferase reporter, luminescence; 100% = signal with IL-6 EC80 alone; activation (% of control), % at 5.6 µM; 0.91% of 190,000 active; AID 871;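 active means activation above the screen-wide mean of compound activation plus 3 SD, cut at about 130% in these data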;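 further: 0% = background luminescence of wells with medium and substrate only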
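System – human U3A cells carrying STAT3-luciferase construct · Probe or stimulus – Interleukin-6, 33 ng/mL · Schedule – compound 1 h, then IL-6 6 h at 37 °C · Signal – luminescence from STAT3-driven luciferase reporter · Evaluation – percent of IL-6-only median luminescence · Benchmarks – IL-6-only high control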
STAT1 blocker = STAT1 signaling inhibition | NIH 3T3 STAT1-luciferase reporter, IFN-gamma, luminescence | inhibition, % at 5.5 µM | 0.35% of 200,000 active | AID 920;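 active means inhibition above a set limit, the mean inhibition across all tested compounds plus 3 SD, cut at about 34% in these data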;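 further: 0% = IFN-gamma with DMSO and 100% = IFN-gamma with 300 µM nifuroxazide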
Cl transport mod = modulators of human KCC2 chloride dependent transport; Q9H2X9; KCC2 cells, thallium flux FluoZin-2 fluorescence; B-score of Tl+ flux slope (higher = more flux/activation; lower = inhibition) at 10 µM; 2.2% of 190,000 active;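 active means thallium flux slope and its plate-corrected score both differing from the plate sample mean at a set confidence after two filtering rounds, in either direction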;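 further: slope of fluorescence scaled to starting intensity during 10 to 20 s after thallium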
Target sequence (Q9H2X9 whole entry, looked up): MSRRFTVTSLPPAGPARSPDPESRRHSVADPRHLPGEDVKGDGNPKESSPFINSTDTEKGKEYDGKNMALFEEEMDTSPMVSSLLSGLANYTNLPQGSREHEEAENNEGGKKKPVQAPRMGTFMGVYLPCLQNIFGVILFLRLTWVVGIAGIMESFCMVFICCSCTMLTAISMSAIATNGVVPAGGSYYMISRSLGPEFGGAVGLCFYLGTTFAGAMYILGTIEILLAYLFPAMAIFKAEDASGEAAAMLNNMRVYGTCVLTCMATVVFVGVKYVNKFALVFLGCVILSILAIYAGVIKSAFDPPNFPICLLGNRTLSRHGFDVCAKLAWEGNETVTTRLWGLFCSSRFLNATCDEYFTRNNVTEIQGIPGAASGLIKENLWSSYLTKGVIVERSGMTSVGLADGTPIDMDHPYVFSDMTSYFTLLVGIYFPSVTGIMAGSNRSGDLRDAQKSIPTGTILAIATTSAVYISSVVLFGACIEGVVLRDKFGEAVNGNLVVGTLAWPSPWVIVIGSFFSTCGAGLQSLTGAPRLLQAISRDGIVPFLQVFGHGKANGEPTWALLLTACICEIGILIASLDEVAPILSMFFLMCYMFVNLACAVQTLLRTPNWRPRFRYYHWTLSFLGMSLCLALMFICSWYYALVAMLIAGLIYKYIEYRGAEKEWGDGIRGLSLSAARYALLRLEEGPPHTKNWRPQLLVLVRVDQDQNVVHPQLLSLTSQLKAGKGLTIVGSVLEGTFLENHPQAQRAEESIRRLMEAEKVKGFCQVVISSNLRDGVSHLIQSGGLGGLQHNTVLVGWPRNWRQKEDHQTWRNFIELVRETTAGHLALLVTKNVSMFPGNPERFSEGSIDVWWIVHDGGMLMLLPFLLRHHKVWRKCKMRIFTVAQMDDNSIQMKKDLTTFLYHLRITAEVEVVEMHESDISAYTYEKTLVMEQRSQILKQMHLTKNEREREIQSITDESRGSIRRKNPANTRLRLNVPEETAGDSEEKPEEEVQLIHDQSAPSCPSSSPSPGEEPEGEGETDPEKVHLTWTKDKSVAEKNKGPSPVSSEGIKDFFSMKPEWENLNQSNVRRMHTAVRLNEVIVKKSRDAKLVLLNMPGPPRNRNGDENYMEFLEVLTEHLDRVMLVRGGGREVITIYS
STAT1 act = STAT1 signaling activation. NIH 3T3 STAT1-luciferase reporter, IFN-gamma, luminescence; 100% = IFN-gamma alone, no compound. activation (% of control), % at 5.5 µM. 2.6% of 200,000 active;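 active means activation above the screen-wide mean activation plus 3 SD, cut at about 130% in these data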;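 further: raw ratio to IFN-gamma control signal so 100% means no change and 0% no light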
STAT3 blocker = inhibitors of IL-6 induced STAT3 signaling; U3A cells, IL-6 STAT3-luciferase reporter, luminescence; host cell line lacks STAT1; 0.89% of 190,000 active; AID 862; inhibition, % at 5.5 µM;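 active means inhibition above the mean inhibition across all screened compounds plus 3 SD, cut at about 44% in these data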;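 further: 0% = DMSO only wells and 100% = 100 µM nifuroxazide control wells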
HSV replic up = increases HSV replication in cells. HSV replication augmentation in cells, fold increase. maximum fold increase. 0.005% of 220,000 active. AID 1956; in the data active means maximum fold increase above about 1.5; tested in PC3 cells
STAT1 activ conf = confirmation of STAT1 signaling activators; activation (% of control), % at 5.7 µM; 97% of 1,200 active; shares compounds with STAT1 act; NIH 3T3 STAT1-luciferase reporter, IFN-gamma potentiation, luminescence; 100% = IFN-gamma EC80 alone, no compound;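 active means activation above a set limit carried over from the earlier primary STAT1 screen, cut at about 140% in these data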;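 further: simple ratio to median IFN-gamma plus DMSO wells so 0% means no light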
NFkB act = counter-screen for STAT1 activators: NF-kappaB activation | 43% of 1,200 active | HEK293T NF-kB luciferase reporter, TNF-alpha stimulated, luminescence; 100% = TNF-alpha with vehicle only | activation (% of control), % at 5.7 µM | AID 1306 | shares compounds with STAT1 act;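 active means activation above the mean of solvent-only control wells plus 3 SD, set per campaign, cut at about 130% in these data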;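 further: TNF-alpha given at a submaximal dose yielding about 80% of full reporter signal; values are well signal over median control so 100% means no change and 0% no light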
STAT3 act 2 = counter-screen for STAT1 activators: human STAT3 activation. shares compounds with STAT1 act. U3A cells STAT3-luciferase reporter, IL-6, luminescence; cells lack STAT1; 100 = IL-6 alone, no compound effect. activation (% of control), % at 5.7 µM. 46% of 1,200 active;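 active means activation above the solvent-only control well mean plus 3 SD, set per plate batch, cut at about 110% in these data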;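 further: 0% = no luminescence and 100% = median IL-6 plus DMSO wells; higher means more STAT3 reporter activation so hits are non-selective activators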
The depositor's hits bear a star; i = inactive; ? = inconclusive; . = no result shown. Rows were chosen to be rich in hits. Some 5.5% of all compounds tested hit in one or more screens of this group.

SMILES	STAT3 act	STAT1 blocker	Cl transport mod	STAT1 act	STAT3 blocker	HSV replic up	STAT1 activ conf	NFkB act	STAT3 act 2
c1ccc2c(c1)Cn1c-2nc2ccccc21	68	-64	-0.14	158*	40	i	189*	129	95
N/C(=N\OC(=O)c1ccccc1Cl)c1ccc(Cl)cc1	126	-57	.	155*	-18	i	193*	123	159*
CCOC(=O)CC(NC(=O)Cn1nnc(-c2ccccc2)n1)c1ccc(OC)cc1 (centres undefined)	123	5	-1.7	93	-14	i	.	.	.
COc1ccc(NC(=O)/C(Cl)=C(/Cl)S(=O)Cc2ccccc2Cl)cn1 (centres undefined)	87	-268	-2.8	346*	18	.	292*	65	133*
O=C(Oc1ccc2ccccc2c1Cl)N1CCCCCC1	102	-81	-0.9	174*	3	i	211*	118	141*
COc1ccc(CCNC(=O)c2cc(-c3ccc(Cl)c(Cl)c3)oc2C)cc1	102	0	1.4	100	-4	i	.	.	.
Cc1nn(Cc2ccc(Cl)cc2)c(C)c1NC(=O)c1cc(-c2ccco2)on1	83	6	.	94	24	.	.	.	.
O=c1/c(=C/c2ccc([N+](=O)[O-])cc2)sc2n1CCCN=2	96	-62	-0.021	157*	9	i	183*	135*	97
COc1ccc(-c2nnn(Cc3ccccc3F)n2)cc1	103	-64	-0.21	163*	-1	i	176*	133*	114*
CCCCNC(=O)CSc1nc2ccc(N3CCOCC3)cc2c(=O)n1Cc1ccc(OC)cc1	109	-64	0.28	158*	2	i	148*	119	117*
COC(=O)CSc1nc2cc3c(cc2cc1C#N)OCO3	108	-61	1.3	155*	0	i	265*	147*	117*
CCOC(=O)/C(C#N)=C\C=C1C=CN(C)C=C1	105	-59	i	154*	-2	?	162*	123	115*
Cc1cccc(/C(N)=N/OC(=O)c2ccc(Cl)cc2Cl)c1	100	-69	-0.48	161*	-3	i	222*	126	114*
Oc1[nH]c2ccccc2c1N=Nc1nc2ccccc2s1	106	-60	6*	155*	-9	.	208*	136*	131*
COC(=O)c1c(C)[nH]c(C(=O)CSc2ncnc3sc(-c4ccccc4)cc23)c1C	92	2	2.2	98	10	i	.	.	.
Cc1cccn2cc(-c3ccc(Cl)cc3)nc12	72	10	-1.1	90	39	i	.	.	.
CC(=O)NC(=S)Nc1ccc(N2CCOCC2)c(S(=O)(=O)Nc2cc(Cl)ccc2Cl)c1	102	4	0.16	94	3	i	.	.	.
Cc1occc1C(=O)Nc1nccs1	96	6	0.12	95	8	i	.	.	.
O=[N+]([O-])c1ccccc1-c1nc(-c2ccc(Br)o2)no1	106	-79	-1.2	170*	-7	i	200*	132	137*
CCOC(=O)c1cccc(Nc2ncnc3ccccc23)c1	88	-11	-0.59	112	15	i	.	.	.
CC(=O)c1ccc(NC(=O)Oc2ccccc2)cc1	106	0	0.043	96	-7	i	.	.	.
Cc1nc2c(ccc3nc(NC(=O)c4ccc5c(c4)OCCO5)sc32)s1	72	-75	-0.45	168*	35	i	230*	129	104
Cc1ccc2nc(/C=C/c3cccc(F)c3)ccc2c1	99	-107	0.18	194*	6	i	259*	150*	116*
Cc1cc(C)n(CC(O)COc2ccccc2)n1 (centres undefined)	83	-3	0.27	102	23	i	.	.	.
COc1cccc(NC(=O)CN(C)C(=O)COc2ccc3ccccc3c2)c1	113	2	-0.075	99	-17	i	.	.	.
SMILES	STAT3 act	STAT1 blocker	Cl transport mod	STAT1 act	STAT3 blocker	HSV replic up	STAT1 activ conf	NFkB act	STAT3 act 2
Cc1ccc(NC(=O)/C(Cl)=C/c2ccccc2)cc1C	79	-86	-0.59	177*	23	i	230*	122	102
COc1cc(OC)cc(C(=O)Nc2ccc([N+](=O)[O-])cn2)c1	93	-2	1	102	11	i	.	.	.
COc1ccc(/C=C2\SC(N3CCc4ccccc4C3)=NC2=O)cc1OC	95	13	-2	88	9	i	.	.	.
CCc1cc(CNC(=O)CCc2nnc(CCCc3ccccc3)o2)on1	111	-65	-0.39	158*	-10	i	168*	125	115*
Cc1ccc(Nc2nc(N)c([N+](=O)[O-])c(NCCO)n2)cc1C	.	.	0.062	.	.	i	.	.	.
Cc1ccc2c(c1)C(C)CC(C)(C)N2C(=O)CN1CCN(C)CC1 (centres undefined)	.	.	.	.	.	i	.	.	.
O=C(Nc1ccc(NC(=O)C23CC4CC(CC(C4)C2)C3)cn1)c1ccco1	108	-93	0.86	185*	-8	i	222*	142*	123*
CCOC(=O)c1c(N)sc(C(=O)OCCOC)c1C	93	-21	0.67	118	14	i	.	.	.
COc1ccc(OCCSc2ncccn2)cc1	102	-51	0.47	154*	0	i	181*	127	120*
O=C1OCC2=C1C(c1ccc(F)cc1)CC(=O)N2c1ccccc1 (centres undefined)	99	-2	-0.036	100	6	i	.	.	.
Cc1cc(C)nc(SC2=CS(=O)(=O)c3ccccc32)n1	82	24	-0.081	78	26	i	.	.	.
CCNC(=O)/C(=C/c1ccco1)NC(=O)/C=C/c1ccccc1	104	6	0.9	95	-4	i	.	.	.
CCCc1ccc(-c2cc(NC(=O)CSc3nnc(N)s3)n(-c3ccccc3)n2)cc1	109	-65	-1.1	159*	-16	i	189*	134*	111*
CC(NC(=O)CSC(=S)N(C)C)C12CC3CC(CC(C3)C1)C2 (centres undefined)	102	2	0.89	98	-7	i	.	.	.
Clc1cnc2nc(SC/C=C/c3ccccc3)[nH]c2c1	.	.	-0.14	.	.	i	.	.	.
CCOC(=O)N1C2=NC(C(=O)OC)=C(C(=O)OC)[C@@H]3N(Cc4ccccc4)c4ccccc4[C@]23C[C@H]1C(=O)OC	.	.	.	.	.	i	.	.	.
CC(OC(=O)CC(NC(=O)c1ccccc1Cl)c1ccccc1)C(=O)Nc1cccc(Cl)c1Cl (centres undefined)	106	3	-1.9	98	-7	i	.	.	.

Screening results deposited in PubChem by several laboratories.
